Measurements from PubChem BioAssay.
Unmarked numbers belong to inactive results. Records with an inconclusive call do not appear. Activity calls are given as the source filed them.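 Rule for the calls, unless noted: active = viability at or below 27.92% in each of two runs, the all-compound median minus 4 SD; inconclusive = no clear call, values can overlap the other calls; inactive = the rest.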

Assays:
[1] = S. cerevisiae growth inhibition in permissive medium (OD615), pilot counter-assay for S. cerevisiae lifespan shortening project, permissive growth control (AID 705;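 active = growth inhibition above 25% in both replicates, a cutoff set 3 SD above the mean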); details: OD615, 24 h, at 10 µM, active compounds read high
Outline: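 System: engineered DeaD yeast; Medium: permissive raffinose/galactose medium; Compound dosing: 10 µM single dose, 0.25% DMSO; Incubation: 4 h cell pre-growth, 24 h exposure at 30 °C; Technique: OD at 615 nm; Evaluation: growth inhibition from lowered OD615 after 24 h.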

[2] = S. cerevisiae growth inhibition in restrictive medium, OD615, pilot screen, restrictive growth control, yeast lifespan reduction project (AID 706;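 active = growth inhibition above a set limit, 3 SD over mean compound inhibition, in both replicates, cut at about 43% in these data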;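 note: modified DeaD lifespan yeast strain shifted to restrictive glucose medium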); details: OD615, 48 h, at 10 µM, active compounds read high
Outline: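 Material: modified S. cerevisiae; buffer or medium: CSMM-D glucose medium; doses: one concentration, 10 µM final, 0.25% DMSO; incubation: 48 h compound exposure at 30 °C; detection: optical density at 615 nm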

[3] = doxorubicin toxicity protection in MRP-1 cells – H69AR cells, CellTiter-Glo, duplicate, MRP-1 activator project, pilot screen (AID 807;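 active = viability increase at or above a cutoff of the median across tested compounds plus 3 SD, cut at about 8.5% in these data, passing the limit was not always enough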;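 note: compound pretreatment 18-22 h then 72 h combined with doxorubicin; 0% = doxorubicin alone and 100% = vehicle without doxorubicin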); details: H69AR viability with doxorubicin, CellTiter-Glo luminescence; at 10 µM; active compounds read high
[4] = viability of HCT116 without oncogenic beta-catenin – human colon tumor cells, pilot screen (AID 823;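 active = cell viability at or below a set limit in both duplicate runs, the limit being the all-compound median minus 4 SD, cut at about 23% in these data, passing the limit was not always enough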;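 note: 0% = wells killed by 20 µM Hyamine and 100% = untreated DMSO cell wells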); details: HCT116 beta-catenin knockout viability, CellTiter-Glo, 60 h; at 10 µM; active compounds read low
[5] = viability of PTEN-null HCT116 cells – cell-based, HCT116 clonal line, CellTiter-Glo, pilot screen (AID 824); details: HCT116 PTEN-deleted viability, 60 h, at 10 µM, active compounds read low;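 note: 0% = 20 µM Hyamine control and 100% = vehicle cell control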
[6] = RAM pathway blockade in budding yeast – dse1pr::URA3 reporter, 5-FOA selection, pilot screen (AID 869;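 active = inhibition over a set limit, the all-compound mean plus 3 SD, in both replicate runs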;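 note: 0% = DMSO wells with no growth and 100% = 10 µM 1-NA-PP1 with full growth; RAM network block rescues cells from 5-FOA so hits raise OD615 growth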); details: S. cerevisiae dse1pr::URA3 5-FOA growth, OD615, 2 d; at 10 µM; active compounds read high; strain carries analog-sensitive mutant Cbk1 kinase
[7] = RAM signaling pathway blockade in yeast – S. cerevisiae, Pdr1DBD-CYC8 efflux-inhibited sensitized strain, primary screen (AID 1298;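 active = RAM network inhibition above 8.4% in each of two replicates, 3 SD over the compound average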;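 note: 0% = DMSO untreated cells without growth and 100% = 10 µM 1-NA-PP1 full growth; higher means more yeast growth rescued from 5-FOA killing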); details: S. cerevisiae cbk1-as DSE1-URA3 strain, 5-FOA growth OD615, 2 d; at 50 µM; active compounds read high

SMILES | growth inhibition [1] [%] | growth inhibition [2] [%] | viability increase [3] [%] | viability [4] [%] | viability [5] | inhibition [6] [%] | RAM network inhibition [7] [%]
Cc1ccc(NC(=O)c2ccco2)cc1C | 4.04 | 0.435 | -3.07 | 95.5 | 90.5% | 0.665 | 0.93
Nc1sc2c(c1C(=O)NC1CCS(=O)(=O)C1)CCCC2 (configuration not stated) | -5.31 | -3.38 | 0.13 | 93.3 | 99.1% | 1.67 | 3.3
CCCSc1nnc2nc(C)cc(C)n12 | -2.7 | 1.39 | -0.95 | 103 | 101% | 2 | -0.46
COc1ccc(N2CCN(S(=O)(=O)c3cccc4cccnc34)CC2)cc1 | -3.57 | 8.34 | -2.89 | 84.9 | 83.6% | 0.47 | 3.66
O=S(=O)(Nc1ccc(O)cc1)c1cccc2cccnc12 | -1.12 | -4.81 | -1.95 | 93.9 | 87% | 2.25 | 0.83
Cc1cccc(NCc2nc(-c3ccccc3)no2)c1 | -2.16 | 9.07 | 2.88 | 107 | 106% | 2.41 | 3.44
Cc1cc2ccccc2n1CCNC(=O)C(C)C | -8.34 | -7.54 | -1.99 | 102 | 98.7% | 0.15 | 2.1
COCCN1C=C(C(=O)OC)C(c2ccc(OC)c(OC)c2)C(C(=O)OC)=C1 | -4.43 | -9.06 | -0.95 | 98 | 100% | 1.43 | -0.97
C=CCOC(=O)C1=C(C)NC(=O)NC1c1ccc(Cl)cc1 (configuration not stated) | -3.88 | -3.15 | 0.95 | 102 | 88.2% | -0.115 | 2.31
CN(c1ccc(C(=O)O)cc1)S(=O)(=O)c1ccccc1 | 0.21 | 5.12 | -1.24 | 99.5 | 92.5% | 1.14 | 1.5
CC(C)N(Cc1nc(-c2ccccc2)no1)C(=O)c1ccc(Cl)cc1 | -9.85 | -12 | 2.12 | 80.7 | 76.2% | 3.25 | 6.42
CCOCCCNC(=O)C(NC(=O)c1ccc2c(c1)OCO2)c1ccc(OC)cc1 (configuration not stated) | -12.5 | -24.3 | -2 | 101 | 96.3% | 1.6 | 3.11
CCOC(=O)C1CCN(C(=O)c2ccc(Cl)c(NC3=NC4CS(=O)(=O)CC4S3)c2)CC1 (configuration not stated) | -13.6 | -14.5 | -0.09 | 107 | 89.4% | 1.65 | -0.37
O=C(O)CCCC(=O)N1CCc2cc(S(=O)(=O)N3CCc4ccccc43)ccc21 | -2.29 | -2.17 | -0.98 | 90.7 | 91.8% | 1.98 | 1.3
Cc1ccc(S(=O)(=O)Cc2ccc(C(=O)N3CCN(c4ccc(F)cc4)CC3)o2)cc1 | -9.22 | -15.2 | -6.28 | 33 | 23.3% (active) | 0.575 | 4.81
CCN(CCNS(=O)(=O)c1ccc2c(c1)oc(=O)n2C)c1ccccc1 | -5.19 | -5.92 | -1.13 | 108 | 105% | 4.3 | 1.2
Cc1ccc2nc(N3CCOCC3)c3nncn3c2c1 | -6.37 | 3.97 | -2.43 | 106 | 96.1% | 0.915 | 1.57
CCOC(=O)N1CCN(C(=O)C2CCCN(c3nc4ccc(OCC)cc4s3)C2)CC1 (configuration not stated) | -6.49 | -7.45 | -1.32 | 90.6 | 89.7% | 0.33 | 5.16

SMILES | growth inhibition [1] [%] | growth inhibition [2] [%] | viability increase [3] [%] | viability [4] [%] | viability [5] | inhibition [6] [%] | RAM network inhibition [7] [%]
O=C(CSc1nc2c(cnn2-c2ccc(F)cc2)c(=O)[nH]1)N1CCOCC1 | -14.2 | -19.8 | -3.32 | 96.7 | 91.4% | 3.16 | 6.85
CCNS(=O)(=O)c1ccc(NC(=O)c2cccnc2)cc1 | 1.24 | 8.7 | 0.48 | 95 | 99.6% | 1.61 | 6.74
COc1ccc(-n2cnnc2)cc1 | -1.44 | -0.83 | -2.88 | 98.2 | 101% | 1.05 | -0.78
c1ccc(CNc2ncnc3c2ncn3C2CCCCO2)cc1 (configuration not stated) | -5.22 | -8.96 | -1.76 | 101 | 98% | 1.25 | 5.84
CCOc1ccc(CC(=O)Nc2c(C(N)=O)oc3ccc(Br)cc23)cc1OCC | -12 | -15.8 | -5.14 | 61 | 45% | 2.49 | 0.56
CCOC(=O)N1CCN(C(=O)Cn2ncc3c2-c2ccccc2OC3)CC1 | -14 | -8.46 | -1.16 | 102 | 95.9% | 0.82 | -1.43
COc1ccc2c(c1OC)C(=O)OC2Nc1ccccn1 (configuration not stated) | 10.3 | -7.84 | -2.18 | 102 | 99.7% | 1.34 | 1.17
CC(=O)NC(CCS(C)(=O)=O)C(=O)Nc1cc(C)ccc1C (configuration not stated) | -10.6 | -20 | 0.57 | 98.5 | 94.3% | 2.23 | 3.07
COc1ccc(-c2cn3c(C)c(C(=O)NC(C)(C)C)sc3n2)cc1 | -8.09 | -9.73 | -5.94 | 81.5 | 85.7% | 0.645 | 1.82
O=C(COC(=O)c1cnccn1)c1ccc(Br)cc1 | -9.27 | -14.4 | 0.41 | 101 | 96.7% | 1.94 | 2.72
Cc1cc(C)n(-c2nc3ccccc3nc2Nc2ccc(CC(=O)O)cc2)n1 | 5.73 | -0.88 | -1.81 | 98.8 | 95.5% | -1.14 | -2.71
Cc1ccc(C(=O)NCCCCNC(=O)c2ccc(C)o2)o1 | -5.8 | -4.64 | -1.97 | 106 | 96.3% | 3.56 | 4.03
COC(=O)c1cc(NC(=O)c2nccnc2C(=O)O)cc(C(=O)OC)c1 | -10.9 | 3.16 | -1.21 | 90.4 | 98% | -0.12 | -1.46
Cc1ccc(N2C(=O)C(Cl)=C(NCCO)C2=O)c(C)c1 | -4.71 | -2.88 | -2.47 | 105 | 100% | 2.02 | 8.82
CCOC(=O)c1nn(-c2ccc3c(c2)CCN3C(C)=O)cc1O | -3.56 | -5.95 | -1.4 | 101 | 92.7% | 0.375 | 3.05
COc1ccc(OC)c2[nH]c(=O)c(CCNC(C)=O)cc12 | -6.6 | 3.73 | -0.39 | 109 | 104% | 2.21 | 1.88
CCOC(=O)c1ccn(-c2nc(-c3ccco3)cc(C(F)(F)F)n2)n1 | -8.11 | 6.16 | 1.27 | 106 | 97.8% | -0.505 | 4.89
CC1CCN(c2nc3c(c(=O)n(C)c(=O)n3C)n2CCSc2ncccn2)CC1 | -3.47 | -3.19 | -0.04 | 99.1 | 96.3% | 1.61 | 2.44
